Kir21 block = inhibitors of mouse Kir2.1 inward-rectifier potassium channel | AID 1672 | 310,000 tested, 0.85% active | HEK293-Kir2.1, FluxOR thallium flux fluorescence; stronger effect = lower value | P35561 | B-score at 10 µM;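 active = fluorescence ratio B-score at or below minus 3 SD of library scores, with starting-brightness B-score within 2 SD, cut at about -4.2 in these data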;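 note: channel flux triggered by added potassium and thallium sulfate stimulus; B-score of peak minus minimum fluorescence over baseline after thallium stimulus; more negative B-score means stronger Kir2.1 block with less thallium influx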
KCNQ1 block = inhibitors of human KCNQ1 potassium channel | P51787 | CHO-K1 KCNQ1, FluxOR thallium flux fluorescence; stronger effect = higher value | B-score at 10 µM | 310,000 tested, 1.3% active;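 active = compounds whose thallium flux B-score, printed positive for inhibition, exceeds three library SD while starting fluorescence stays within three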;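 note: channel opened by potassium depolarization with thallium stimulus after 20 min compound exposure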
Target sequence (P51787 whole entry, looked up): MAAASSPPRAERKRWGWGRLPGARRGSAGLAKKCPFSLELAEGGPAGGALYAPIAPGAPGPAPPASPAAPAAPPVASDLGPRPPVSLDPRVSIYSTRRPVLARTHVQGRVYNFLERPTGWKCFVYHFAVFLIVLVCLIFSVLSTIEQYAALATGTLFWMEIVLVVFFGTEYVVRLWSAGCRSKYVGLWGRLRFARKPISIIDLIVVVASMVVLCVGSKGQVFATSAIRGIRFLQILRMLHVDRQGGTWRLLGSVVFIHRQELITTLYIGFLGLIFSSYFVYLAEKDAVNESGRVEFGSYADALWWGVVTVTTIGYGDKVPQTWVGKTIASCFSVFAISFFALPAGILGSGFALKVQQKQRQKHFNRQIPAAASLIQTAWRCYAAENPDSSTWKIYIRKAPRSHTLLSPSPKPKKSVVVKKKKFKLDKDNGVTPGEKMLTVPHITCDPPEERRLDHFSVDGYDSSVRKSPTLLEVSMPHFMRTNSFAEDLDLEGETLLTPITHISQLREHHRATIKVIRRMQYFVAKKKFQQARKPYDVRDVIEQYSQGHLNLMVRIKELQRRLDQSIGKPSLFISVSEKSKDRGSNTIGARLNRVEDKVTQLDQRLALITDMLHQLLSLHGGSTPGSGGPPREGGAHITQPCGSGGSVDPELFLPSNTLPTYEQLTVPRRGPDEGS
KCNK9 block = blocks the human KCNK9 two-pore domain potassium channel. 310,000 tested, 1.2% active. HEK293 KCNK9, FluxOR thallium flux fluorescence; stronger effect = lower value. B-score at 10 µM. AID 488922;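 active = ratio B-score over 3 SD below the library mean, with starting fluorescence within 5 SD of its mean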;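 note: negative B-score means less thallium flux so channel inhibition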
KCNQ1 pot = potentiates or activates the human KCNQ1 potassium channel; 310,000 tested, 0.35% active; B-score at 10 µM; P51787; CHO-K1 KCNQ1, thallium flux FluxOR fluorescence; stronger effect = higher value;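 active = fluorescence ratio B-score, a plate-corrected score, at least three library SD, with initial intensity B-score within 5 SD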
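assay system = CHO-K1 cells stably expressing KCNQ1 | medium = assay buffer, equal DMSO in all wells | timing = 37 °C overnight plating, 90-min dark dye load, 20-min compound pretreatment | measured by = kinetic FluxOR thallium fluorescence, 10-s 1-Hz baseline, 110-s post-stimulus read | measure = fluorescence change relative to baseline, converted to B score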
KCNK3 inh = human KCNK3 channel inhibition, primary screen. CHO-KCNK3 thallium flux, FluxOR fluorescence; stronger effect = lower value. 340,000 tested, 0.84% active. B-score at 10 µM. AID 602410;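 active = B-score under library mean minus 4 SD, starting fluorescence ratio at most library mean plus 5 SD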;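 note: more negative B-score means stronger inhibition of thallium flux through KCNK3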
hERG rescue = hERG (human) protection from proarrhythmic block. CHO-hERG, FluxOR thallium flux, dofetilide IC70 present. activation (rescue from dofetilide block), less the hit threshold, % at 10 µM. 310,000 tested, 0.51% active;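 active = activation above the mean of controls blocked by dofetilide plus 5 SD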;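 note: thallium influx through hERG after potassium depolarization seen as dye fluorescence rise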
KCNQ1 block val = reconfirmed blocker of the human KCNQ1 potassium channel. KCNQ1 cell line, FluxOR thallium flux fluorescence. shares compounds with KCNQ1 block. 1,600 tested, 93% active. inhibition, % at 10 µM;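 active = primary screen active, with duplicate mean exceeding buffer control mean plus 3 SD of buffer wells, cut at about 28% in these data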;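 note: 0% = buffer control ratio and 100% = XE991 inhibitor control ratio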
CHO Tl flux = activity in parental CHO cells lacking KCNQ1; 1,600 tested, 21% active; shares compounds with KCNQ1 block; parental CHO-K1, FluxOR thallium flux fluorescence ratio; stronger effect = lower value; zero means no signal rise above baseline; fluorescence ratio (Tl flux) at 10 µM; AID 588366;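 active = mean of duplicate thallium-flux fluorescence ratios in parental host cells more than 5 SD below the buffer control mean, cut at about 0.38 in these data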;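 note: ratio is peak minus minimum fluorescence divided by baseline fluorescence; actives read low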
KCNQ1 APC inh = human KCNQ1 inhibition validated by electrophysiology | AID 624120 | calls only at 10 µM | shares compounds with KCNQ1 block | KCNQ1-CHO cells, automated patch clamp current | 490 tested, 20% active;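 active = KCNQ1 current drop exceeding 3 SD of negative control wells, seen in both duplicate runs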;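 note: steady state current during a 2 s step from -80 to +40 mV; negative values mean current inhibition and positive values mean potentiation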
KCNQ2 inh = KCNQ1 inhibitor that also blocks rat KCNQ2 channel; shares compounds with KCNQ1 block; KCNQ2 cells, FluxOR thallium flux fluorescence; inhibition, % at 10 µM; 1,600 tested, 71% active; AID 651746;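 active = mean percent inhibition of the KCNQ2 thallium signal more than 5 SD above the buffer-only control wells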;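 note: KCNQ2 expressed in CHO cells; 0% = buffer control wells and 100% = XE-991 inhibitor control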
KCNQ1-KCNE1 inh = selectivity of KCNQ1 inhibitors: inhibition of human KCNQ1/KCNE1 channel | shares compounds with KCNQ1 block | KCNQ1/KCNE1 cells, FluxOR thallium flux fluorescence | inhibition, % at 10 µM | 1,600 tested, 77% active | AID 652147;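 active = mean percent inhibition of duplicate wells above the buffer-only control mean plus 3 SD of those controls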;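 note: 0% = buffer only wells and 100% = XE-991 inhibitor control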
An asterisk follows results filed as active; i = inactive; . = not tested or not shown; + = active, no number. An excerpt weighted towards active compounds, which were near 3.8% of everything screened.

SMILES | Kir21 block | KCNQ1 block | KCNK9 block | KCNQ1 pot | KCNK3 inh | hERG rescue | KCNQ1 block val | CHO Tl flux | KCNQ2 inh | KCNQ1-KCNE1 inh | others
CCOC(=O)C1CCN(S(=O)(=O)c2ccc3[nH]c4c(c3c2)CCCC4)CC1 | 0.34 | 6* | i | i | i | -9.8 | 101.5* | 0.499 | 67.0%* | 102.5%* | KCNQ1 APC inh=+
COc1ccc(C)cc1Nc1n[n+](-c2ccccc2)c(-c2ccc(N(C)C)cc2)s1 | -1.06 | 15* | -7.18* | i | i | -34.5 | + | 0.219* | i | i
COC(=O)c1ccc(Cl)c(NC(=O)NC23CC4CC(CC(C4)C2)C3)c1 | -1.86 | 10* | i | i | i | -18.2 | 131.0* | 0.436 | 108.3%* | 170.5%*
COc1ccc(-c2ccc(SCC(=O)NC3CCCCC3)nn2)cc1 | -0.89 | i | i | i | i | -3.4 | . | . | . | .
CC(=O)Nc1ccc(NC(=O)COC(=O)C2(c3ccc(Cl)cc3)CCCC2)cc1 | -0.33 | i | i | i | i | -3.7 | . | . | . | .
CC1Cc2cccc3ccc(=O)n(c23)C1 (configuration not stated) | . | . | . | . | i | . | . | . | . | .
CCc1ccc(CN(C)C(=O)c2cc(=O)c3ccccc3o2)cc1 | 0.31 | i | i | i | i | -13.6 | . | . | . | .
COc1ccc(NC(=O)c2ccco2)cc1NC(=O)c1ccccc1 | 1.51 | i | i | i | i | -12.1 | . | . | . | .
CCN(C(=O)C1CCN(c2nc(-c3ccc(OC)cc3)no2)CC1)c1ccccc1 | 0.09 | i | i | i | i | -18.8 | . | . | . | .
COc1ccc(N(CC(O)Cn2c3ccccc3c3ccccc32)S(=O)(=O)c2ccccc2)cc1 (configuration not stated) | 0.98 | 11* | -7.49* | i | i | -8.4 | 107.0* | 0.474 | i | 148.5%* | KCNQ1 APC inh=i
O=C(O)C1CCC(=O)N1C(=O)OCc1ccccc1 (configuration not stated) | -0.76 | i | i | i | i | -1.7 | . | . | . | .
O=C(c1ccc2c(c1)OCO2)C1CCCN(Cc2cccc(C(F)(F)F)c2)C1 (configuration not stated) | -1.49 | 7* | i | i | i | -5.6 | 88.0* | 0.431 | 96.0%* | 97.0%* | KCNQ1 APC inh=i
CC(C)(C)c1ccc(C(=O)Cn2cnnc2C#N)cc1 | 0.26 | 6* | i | i | i | -8.6 | 79.0* | 0.469 | i | 35.5%*
COc1ccccc1NC(=O)CN1CCN(C2c3ccccc3-c3ccccc32)CC1 | -0.02 | 7* | i | i | i | -5.5 | 107.5* | 0.417 | 100.0%* | 155.0%* | KCNQ1 APC inh=i
CCN1CCN(c2ccc(S(=O)(=O)N3CCOCC3)cc2N)CC1 | . | . | . | . | i | . | . | . | . | .
CCOC(=O)C1=CC[C@H]2c3c(c4ccccc4n3C)C(=O)C1N2Cc1ccccc1 | . | . | . | . | i | . | . | . | . | .
CCc1ccccc1N1CCN(S(=O)(=O)c2ccc(F)c(C)c2)CC1 | 0.82 | 7* | i | i | i | -14.2 | 91.0* | 0.438 | 80.0%* | 91.0%* | KCNQ1 APC inh=i
COCc1nc2ccccc2n1CCc1ccccc1 | -1.58 | i | i | i | i | -8.5 | . | . | . | .
CCOC(=O)c1cnc(-n2nc(C)cc2C)nc1NC1CCCCC1 | 1.8 | 11* | i | i | i | -32.3 | 76.0* | 0.396 | 108.0%* | 107.0%*
CC(=O)c1ccc(Nc2nc(NCCO)nc(OC(C(F)(F)F)C(F)(F)F)n2)cc1 | -0.02 | 8* | i | i | i | -25.9 | 85.0* | 0.495 | i | 113.5%*
C=CCN=C1CCCc2c1[nH]c1ccc(C)cc21 | -0.54 | 6* | i | i | i | -15.1 | 54.5* | 0.468 | i | 46.5%*
CCn1c(=O)c([N+](=O)[O-])c(NCCN(C)C)c2ccccc21 | 1.22 | i | i | i | i | -9.5 | . | . | . | .
O=C(Nc1nc(-c2ccccc2)c(C(=O)c2ccccc2)s1)c1ccc(S(=O)(=O)N2CCCCC2)cc1 | -0.19 | 8* | i | i | i | -14.3 | 83.0* | 0.508 | i | 112.0%*
CC(=O)c1ccc(NC(=S)Nc2ccc(Br)c(Cl)c2)cc1 | -0.45 | 6* | i | i | i | -29.4 | 61.0* | 0.454 | i | i
Cc1ccc2oc(C(=O)N(Cc3ccccc3)C3CCS(=O)(=O)C3)c(C)c2c1 (configuration not stated) | 5.92e-16 | i | i | i | i | 0.0 | . | . | . | .
SMILES | Kir21 block | KCNQ1 block | KCNK9 block | KCNQ1 pot | KCNK3 inh | hERG rescue | KCNQ1 block val | CHO Tl flux | KCNQ2 inh | KCNQ1-KCNE1 inh | others
CC1(C)Cc2c(cnn2-c2ccc(F)cc2)C(NC(=O)c2ccoc2)C1 (configuration not stated) | 0.94 | 7* | i | i | i | -12.7 | 72.5* | 0.42 | i | 93.0%*
CCC(C(=O)OC)n1cnc2scc(-c3ccc(C)c(C)c3)c2c1=O (configuration not stated) | 0.23 | 7* | i | i | i | -6.1 | 51.5* | 0.42 | 61.0%* | i
COc1c(S(=O)(=O)N2CCN(C)CC2)ccc(Cl)c1Cl | 0.18 | 7* | i | i | i | 0.3 | 0.0 | 0.486 | i | 56.0%*
Cc1cccc(NC(=O)C(c2ccccc2Cl)N2CCOCC2)c1 (configuration not stated) | -0.11 | i | i | i | i | -11.8 | . | . | . | .
COc1ccccc1NC(=O)N(Cc1ccccc1)c1ccccn1 | -0.77 | 7* | i | i | i | -6.7 | 95.0* | 0.424 | 85.0%* | 101.5%* | KCNQ1 APC inh=i
COc1ccc(S(=O)(=O)N2CCC(C(=O)NC3CCCC3)CC2)cc1C | -0.89 | i | i | i | i | -2.4 | . | . | . | .
